Among the data in ChEMBL document CHEMBL4316611, “Design, synthesis and evaluation of novel (S)-tryptamine derivatives containing an allyl group and an aryl sulfonamide unit as anticancer agents” (Bioorg Med Chem Lett, 2019) are IC50 values, retold here.

What all share (assay type): functional, cell-based
For one test, the system named is HeLa. Description: Cytotoxicity in human HeLa cells assessed as reduction in cell viability incubated for 48 hrs by MTT assay. The method, boiled down:
(§1)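 MTT viability assay; cells exposed continuously to compounds for 48 h. IC50 values reported as mean ± SD. Cisplatin served as positive control.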

In the next test the test system is HepG2. In words: Cytotoxicity in human HepG2 cells assessed as reduction in cell viability incubated for 48 hrs by MTT assay. To be noted: HepG2, 48 h. An outline of the steps: as §1
For orientation: Tetrazolium assays rely on reduction of a dye to a coloured formazan, in cell work by metabolically active cells.

For the next test, the system named is CNE. Description: Cytotoxicity in human CNE1 cells assessed as reduction in cell viability incubated for 48 hrs by MTT assay. An outline of the steps: as §1
The test system of another test is A549. In words: Cytotoxicity in human A549 cells assessed as reduction in cell viability incubated for 48 hrs by MTT assay. To be noted: A549, 48 h. The method, boiled down:
as §1

Molecules are shown by their SMILES. Where only a bound is given, the exact number is not on record here.

Usually IC50 stands for the midpoint of a concentration-inhibition curve. On to `C=CC[C@@H](Cc1c[nH]c2ccccc12)NS(=O)(=O)c1ccc(F)cc1Cl`, for which the IC50 in the test on HeLa turned out to be 61.7 µM; with HepG2, 71.7 µM.
On the same counts, the results for `C=CC[C@@H](Cc1c[nH]c2ccccc12)NS(=O)(=O)c1ccc(Br)cc1F` are 58.5 µM and 58.7 µM.
With `C=CC[C@@H](Cc1c[nH]c2ccccc12)NS(=O)(=O)c1cccc(C(F)(F)F)c1`, the IC50 with HeLa came out at 45.1 µM; in the test with HepG2 it was 46.9 µM; in the test on CNE, 40.7 µM; in the test with A549 it was 52.1 µM.
With `C=CC[C@@H](Cc1c[nH]c2ccccc12)NS(=O)(=O)c1ccc(Br)c(C)c1`, the IC50 worked out at 46.7 µM with HeLa, 52.2 µM with HepG2, 38.6 µM with CNE and 54.1 µM with A549.
For `C=CC[C@@H](Cc1c[nH]c2ccccc12)NS(=O)(=O)c1ccc(C)c(F)c1`, in that order: 43.6 µM, 39.1 µM, 39.8 µM and 70.2 µM.
`C=CC[C@@H](Cc1c[nH]c2ccccc12)NS(=O)(=O)c1ccc(Br)c(F)c1`: the IC50 worked out at 54.5 µM with HeLa and 58.1 µM with HepG2.
For `C=CC[C@@H](Cc1c[nH]c2ccccc12)NS(=O)(=O)c1c(C)c(C)cc(C)c1C`, the IC50 amounted to 26.1 µM in the test on HeLa, 24.7 µM in the test on HepG2, 26.3 µM in the test on CNE and 29.9 µM in the test with A549.
On the same counts, the results for `C=CC[C@@H](Cc1c[nH]c2ccccc12)NS(=O)(=O)c1ccc2ccccc2c1` are 52.7 µM, 44.9 µM, 45.2 µM and 55.5 µM.
On the same counts, the results for `C=CC[C@@H](Cc1c[nH]c2ccccc12)NS(=O)(=O)c1ccc(Cl)c(C(F)(F)F)c1` are 42.8 µM, 24.4 µM, 28.8 µM and 34.3 µM.
For `C=CC[C@@H](Cc1c[nH]c2ccccc12)NS(=O)(=O)c1cc(Br)cc(C(F)(F)F)c1`, in that order: 31.9 µM, 25.3 µM, 22.9 µM and 29.3 µM.
Take `C=CC[C@@H](Cc1c[nH]c2ccccc12)NS(=O)(=O)c1ccc(Br)cc1Cl`: the IC50 with HeLa was 53.5 µM; in the test with HepG2 it was 54.3 µM; in the test on CNE it was 38.5 µM; in the test on A549, 48.8 µM.
On the same counts, the results for `C=CC[C@@H](Cc1c[nH]c2ccccc12)NS(=O)(=O)c1c(C)cc(C)cc1C` are 35.3 µM, 37.2 µM, 31.5 µM and 40.4 µM.
As to `CCC[C@H](N)Cc1c[nH]c2ccccc12`, the half-maximal inhibitory concentration (IC50) with HeLa, in the test with HepG2, in the test with CNE and in the test with A549 was greater than 100 µM throughout.
Take `C=CC[C@@H](Cc1c[nH]c2ccccc12)NS(=O)(=O)c1ccc(CCC)cc1`: the IC50 in the test with HeLa is 67.1 µM; with HepG2, 58.4 µM.
Consider `C=CC[C@@H](Cc1c[nH]c2ccccc12)NS(=O)(=O)c1ccccc1OC(F)(F)F`, for which the IC50 was found to be 68.2 µM in the test on HeLa, 39.5 µM with HepG2, 66.9 µM with CNE and 65.9 µM in the test with A549.
With `C=CC[C@H](N)Cc1c[nH]c2ccccc12`, the IC50 with HeLa, with HepG2, with CNE and in the test with A549 was greater than 100 µM in each case.
Regarding `C=CC[C@@H](Cc1c[nH]c2ccccc12)NS(=O)(=O)c1cc(F)c(Br)cc1F`, the IC50 with HeLa came out at 58.9 µM; in the test on HepG2, 35.3 µM; in the test with CNE it was 43.4 µM; in the test on A549 it was 65 µM.
As for `C=CC[C@@H](Cc1c[nH]c2ccccc12)NS(=O)(=O)c1ccc(C(F)(F)F)cc1`, the IC50 in the test with HeLa was 41.7 µM; in the test with HepG2 it was 51.8 µM; with CNE, 38.1 µM; with A549, 49.9 µM.
For `C=CC[C@@H](Cc1c[nH]c2ccccc12)NS(=O)(=O)c1ccc(-c2ccccc2)cc1`, in that order: 34.5 µM, 43 µM, 34.5 µM and 33.6 µM.
With `C=CC[C@@H](Cc1c[nH]c2ccccc12)NS(=O)(=O)c1ccc(C)cc1`, the IC50 with HeLa and in the test on HepG2 was greater than 100 µM in each case.
For the compound `C=CC[C@@H](Cc1c[nH]c2ccccc12)NS(=O)(=O)c1cccc(Br)c1`, the IC50 came out at 40.5 µM with HeLa, 58.9 µM in the test with HepG2, 48 µM in the test with CNE and 52.1 µM in the test with A549.
In the case of `C=CC[C@@H](Cc1c[nH]c2ccccc12)NS(=O)(=O)c1cccc2c(N(C)C)cccc12`, the IC50 in the test on HeLa worked out at 34.5 µM; in the test on HepG2, 52 µM; with CNE it was 36 µM; with A549, 52.4 µM.
In the case of `C=CC[C@@H](Cc1c[nH]c2ccccc12)NS(=O)(=O)c1ccc(Br)cc1`, the IC50 with HeLa came out at 61 µM; with HepG2, 39.6 µM; in the test with CNE, 41.2 µM; in the test on A549, 58.6 µM.
Consider `C=CC[C@@H](Cc1c[nH]c2ccccc12)NS(=O)(=O)c1ccc(F)cc1`, for which the 50% inhibitory concentration (IC50) with HeLa and with HepG2 was greater than 100 µM in each case.
Regarding `C=CC[C@@H](Cc1c[nH]c2ccccc12)NS(=O)(=O)c1ccccc1Cl`, the IC50 in the test on HeLa and in the test on HepG2 was greater than 100 µM in each case.
For `C=CC[C@@H](Cc1c[nH]c2ccccc12)NS(=O)(=O)c1cc(C)ccc1C`, the IC50 was 45.6 µM with HeLa, 44.6 µM in the test with HepG2, 42 µM with CNE and 48.3 µM in the test with A549.
In the case of `CCC[C@@H](Cc1c[nH]c2ccccc12)NS(=O)(=O)c1c(C(C)C)cc(C(C)C)cc1C(C)C`, the IC50 was 16.4 µM in the test on HeLa, 30.8 µM with HepG2, 17.8 µM with CNE and 39.8 µM in the test with A549.
For `CCC[C@@H](Cc1c[nH]c2ccccc12)NS(=O)(=O)c1ccccc1`, in that order: 78.9 µM, 68.7 µM, 47.1 µM and 91.5 µM.
For `C=CC[C@@H](Cc1c[nH]c2ccccc12)NS(=O)(=O)c1ccc(Cl)cc1[N+](=O)[O-]`, the IC50 with HeLa worked out at 67.9 µM; with HepG2, 71.3 µM.
In the case of `C=CC[C@@H](Cc1c[nH]c2ccccc12)NS(=O)(=O)c1ccc(Cl)c([N+](=O)[O-])c1`, the IC50 is 53.2 µM in the test with HeLa and 89.7 µM in the test with HepG2.
Turning to `C=CC[C@@H](Cc1c[nH]c2ccccc12)NS(=O)(=O)c1ccc(OC(F)(F)F)cc1`, the concentration for half-maximal inhibition (IC50) with HeLa was 57.3 µM; in the test with HepG2, 36 µM; in the test with CNE, 39.9 µM; in the test on A549, 57.8 µM.
For `C=CC[C@@H](Cc1c[nH]c2ccccc12)NS(=O)(=O)c1ccc(Cl)cc1Cl`, in that order: 41.1 µM, 55.4 µM, 42.7 µM and 55.7 µM.
As to `C=CC[C@@H](Cc1c[nH]c2ccccc12)NS(=O)(=O)c1ccc(C(F)(F)F)cc1Cl`, the IC50 in the test on HeLa is 44.8 µM; with HepG2, 33.1 µM; with CNE, 36.1 µM; in the test on A549, 53 µM.
`C=CC[C@@H](Cc1c[nH]c2ccccc12)NS(=O)(=O)c1ccc(C(F)(F)F)cc1Br`: the IC50 is 39.3 µM with HeLa, 42.1 µM with HepG2, 34.4 µM with CNE and 43.9 µM in the test with A549.
On the same counts, the results for `C=CC[C@@H](Cc1c[nH]c2ccccc12)NS(=O)(=O)c1ccccc1` are 69.5 µM, 58.4 µM, 40.8 µM and 77.1 µM.
On the same counts, the results for `C=CC[C@@H](Cc1c[nH]c2ccccc12)NS(=O)(=O)c1ccc(F)c(C(F)(F)F)c1` are 32 µM, 36.3 µM, 27 µM and 38.5 µM.
Turning to `C=CC[C@@H](Cc1c[nH]c2ccccc12)NS(=O)(=O)c1ccc(Cl)cc1F`, the IC50 in the test on HeLa came to 74.4 µM; in the test on HepG2, 78.4 µM.
Regarding `C=CC[C@@H](Cc1c[nH]c2ccccc12)NS(=O)(=O)c1ccc(C(F)(F)F)cc1[N+](=O)[O-]`, the 50% inhibitory concentration (IC50) in the test on HeLa came to 35.7 µM; in the test with HepG2 it was 40.4 µM; in the test on CNE, 39.3 µM; with A549, 74.2 µM.
For `C=CC[C@@H](Cc1c[nH]c2ccccc12)NS(=O)(=O)c1cc(Cl)c(F)cc1F`, in that order: 46.9 µM, 33.2 µM, 34.2 µM and 50.7 µM.
In the case of `C=CC[C@@H](Cc1c[nH]c2ccccc12)NS(=O)(=O)c1ccc(C(C)C)cc1`, the IC50 in the test with HeLa came out at 43.5 µM; with HepG2 it was 46.4 µM; in the test with CNE, 43.6 µM; in the test on A549, 53 µM.
On the same counts, the results for `C=CC[C@@H](Cc1c[nH]c2ccccc12)NS(=O)(=O)c1cc(C(F)(F)F)cc(C(F)(F)F)c1` are 30.2 µM, 21.9 µM, 24.1 µM and 35.6 µM.
For `C=CC[C@@H](Cc1c[nH]c2ccccc12)NS(=O)(=O)c1ccc(F)c(Cl)c1`, in that order: 33.8 µM, 38.2 µM, 34.2 µM and 41.6 µM.
